Reference: ChEMBL document CHEMBL2062526, “Tandem synthesis and in vitro antiplasmodial evaluation of new naphtho[2,1-d]thiazole derivatives” (Eur J Med Chem, 2012)

How the values were obtained:
Plasmodium falciparum = assay: Antiplasmodial activity against multidrug-resistant Plasmodium falciparum K1 ring stage after 72 hrs by […] Green fluorescence-based assay; type: functional, organism-based; settings: K1, 72 h
[1] = Cytotoxicity against human HepG2 cells after 72 hrs by MTT assay; type: cell-based
In short: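 HepG2 cells seeded at 5×10^3/well in RPMI with 10% FBS, L-glutamine, penicillin/streptomycin, 37 °C under 6% CO₂/14% O₂/80% N₂. Compounds added after 24 h, 72 h exposure, duplicate wells. MTT (5 mg/mL stock) for 2 h, formazan dissolved in DMSO, A570 with 630 nm reference. Viability relative to untreated cells. CC50 from non-linear regression, mean of three independent experiments.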

[2] = Selectivity index, ratio of CC50 for human HepG2 cells to IC50 for multidrug-resistant Plasmodium falciparum K1 ring stage; type: functional
In short: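 SI = CC50 (HepG2)/IC50 (K1). HepG2 MTT: 5×10^3 cells/well, 24 h preculture, compound 72 h, 37 °C; MTT 2 h, formazan in DMSO, A570 (ref 630 nm); duplicates, CC50 by non-linear regression, mean of three experiments. K1 IC50 by 72 h SYBR Green assay on sorbitol-synchronized rings.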

Structure (SMILES) | IC50 (Plasmodium falciparum) [µM] | CC50 at 72 h [1] [µM] | Ratio CC50/IC50 [2]
COc1cc2cc(S(=O)(=O)c3ccc(Cl)cc3)c3nc(C)sc3c2cc1OC | > 25 | > 31.2 | –
Cc1nc2c(S(=O)(=O)c3ccccc3)cc3ccccc3c2s1 | > 25 | 11.3 | <0.5
Cc1nc2c(S(=O)(=O)c3ccc(Cl)cc3)cc3ccccc3c2s1 | – | 6 | –
Cc1ccc2cc(S(=O)(=O)c3ccccc3)c3nc(C)sc3c2c1 | 4.8 | > 125 | >26
COc1cc2cc(S(=O)(=O)c3ccc(C)cc3)c3nc(C)sc3c2cc1OC | > 25 | > 125 | –
Cc1ccc(S(=O)(=O)c2cc3cc(F)ccc3c3sc(C)nc23)cc1 | – | 3.1 | –
Cc1ccc(S(=O)(=O)c2cc3ccc(C)cc3c3sc(C)nc23)cc1 | > 25 | > 250 | –
Cc1ccc(S(=O)(=O)c2cc3ccccc3c3sc(C)nc23)cc1 | – | 2.2 | –
Cc1nc2c(S(=O)(=O)c3ccccc3)cc3cc(F)ccc3c2s1 | > 25 | 26 | <1
Cc1ccc(S(=O)(=O)c2c(N)c3cc(F)ccc3c3sc(C)nc23)cc1 | – | 0.2 | –
Cc1nc2c(S(=O)(=O)c3ccccc3)c(N)c3ccccc3c2s1 | > 25 | > 500 | –
Cc1nc2c(S(=O)(=O)c3ccc(Cl)cc3)c(N)c3ccccc3c2s1 | – | 1 | –
COc1cc2cc(S(=O)(=O)c3ccccc3)c3nc(C)sc3c2cc1OC | 2.7 | > 125 | >45
Cc1nc2c(S(=O)(=O)c3ccc(Cl)cc3)cc3cc(F)ccc3c2s1 | – | 3.4 | –
C[C@H]1c2cccc(O)c2C(=O)C2=C(O)[C@]3(O)C(=O)C(C(N)=O)=C(O)[C@@H](N(C)C)[C@@H]3[C@@H](O)[C@@H]21.O [DOXYCYCLINE] | – | – | 4
Cc1nc2c(S(=O)(=O)c3ccccc3)c(N)c3cc(F)ccc3c2s1 | > 25 | > 500 | –
Cc1nc2c(S(=O)(=O)c3ccc(Cl)cc3)c(N)c3cc(F)ccc3c2s1 | – | 0.5 | –
Cc1ccc(S(=O)(=O)c2c(N)c3ccccc3c3sc(C)nc23)cc1 | – | 0.2 | –
